Assay results as given in ChEMBL document CHEMBL4118021, “Studies of TAK1-centered polypharmacology with novel covalent TAK1 inhibitors” (Bioorg Med Chem, 2017).
Calls of active or inactive are those of the source. The rule behind the calls is not given here.

Assays:
[1] = target: Pyruvate dehydrogenase E1 component subunit beta, mitochondrial (Homo sapiens) (UniProt P11177); assay: Binding affinity to PDHB in human NCI-H358 cells at 1 uM by mass spectrometry based pull down assay; format: cell-based
[2] = target: Probable ATP-dependent RNA helicase DDX6 (Homo sapiens) (UniProt P26196); assay: Binding affinity to DDX6 in human NCI-H23 cells at 1 uM by mass spectrometry based pull down assay; format: cell-based
Sequence of Probable ATP-dependent RNA helicase DDX6 (Homo sapiens) (P26196 whole entry): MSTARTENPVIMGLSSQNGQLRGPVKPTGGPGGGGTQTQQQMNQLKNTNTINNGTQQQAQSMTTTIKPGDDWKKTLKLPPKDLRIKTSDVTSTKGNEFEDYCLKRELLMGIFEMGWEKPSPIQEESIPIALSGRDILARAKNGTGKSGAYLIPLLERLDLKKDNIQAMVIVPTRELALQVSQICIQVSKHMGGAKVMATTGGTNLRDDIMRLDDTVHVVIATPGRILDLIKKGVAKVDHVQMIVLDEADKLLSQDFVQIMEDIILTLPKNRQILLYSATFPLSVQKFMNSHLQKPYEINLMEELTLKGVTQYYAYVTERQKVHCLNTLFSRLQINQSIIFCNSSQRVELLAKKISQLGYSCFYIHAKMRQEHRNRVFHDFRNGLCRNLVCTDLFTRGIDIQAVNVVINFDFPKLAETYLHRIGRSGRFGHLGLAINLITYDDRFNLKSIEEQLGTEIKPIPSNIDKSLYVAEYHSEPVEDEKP

[3] = target: Heterogeneous nuclear ribonucleoprotein U (Homo sapiens) (UniProt Q00839); assay: Binding affinity to HNRNPU in human NCI-H358 cells at 1 uM by mass spectrometry based pull down assay; format: cell-based
Sequence of Heterogeneous nuclear ribonucleoprotein U (Homo sapiens) (Q00839 whole entry): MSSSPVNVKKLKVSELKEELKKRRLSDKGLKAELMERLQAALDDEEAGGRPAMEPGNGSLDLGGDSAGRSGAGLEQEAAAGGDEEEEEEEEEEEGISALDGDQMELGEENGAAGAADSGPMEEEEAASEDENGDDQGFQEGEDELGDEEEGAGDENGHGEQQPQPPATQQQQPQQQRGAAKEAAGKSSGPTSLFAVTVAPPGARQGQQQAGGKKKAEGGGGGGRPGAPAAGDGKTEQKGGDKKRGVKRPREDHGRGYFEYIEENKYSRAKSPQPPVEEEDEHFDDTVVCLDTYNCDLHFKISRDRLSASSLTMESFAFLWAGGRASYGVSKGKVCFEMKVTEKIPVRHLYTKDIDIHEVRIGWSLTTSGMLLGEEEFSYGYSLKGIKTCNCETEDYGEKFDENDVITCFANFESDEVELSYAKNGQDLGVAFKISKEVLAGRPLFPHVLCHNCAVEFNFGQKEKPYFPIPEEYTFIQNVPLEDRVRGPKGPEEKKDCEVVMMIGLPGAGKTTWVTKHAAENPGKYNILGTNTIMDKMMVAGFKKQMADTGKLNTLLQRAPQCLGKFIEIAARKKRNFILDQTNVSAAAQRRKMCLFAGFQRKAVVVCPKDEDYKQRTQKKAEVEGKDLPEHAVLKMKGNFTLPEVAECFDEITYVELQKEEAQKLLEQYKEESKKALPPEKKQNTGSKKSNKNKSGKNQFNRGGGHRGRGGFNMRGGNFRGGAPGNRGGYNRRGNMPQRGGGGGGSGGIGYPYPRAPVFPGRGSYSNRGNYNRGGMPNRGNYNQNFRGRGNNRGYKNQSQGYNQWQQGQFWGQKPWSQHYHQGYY

[4] = target: Protein transport protein Sec16A (Homo sapiens) (UniProt O15027); assay: Binding affinity to SEC16A in human NCI-H358 cells at 1 uM by mass spectrometry based pull down assay; format: cell-based
Sequence of Protein transport protein Sec16A (Homo sapiens) (O15027 whole entry): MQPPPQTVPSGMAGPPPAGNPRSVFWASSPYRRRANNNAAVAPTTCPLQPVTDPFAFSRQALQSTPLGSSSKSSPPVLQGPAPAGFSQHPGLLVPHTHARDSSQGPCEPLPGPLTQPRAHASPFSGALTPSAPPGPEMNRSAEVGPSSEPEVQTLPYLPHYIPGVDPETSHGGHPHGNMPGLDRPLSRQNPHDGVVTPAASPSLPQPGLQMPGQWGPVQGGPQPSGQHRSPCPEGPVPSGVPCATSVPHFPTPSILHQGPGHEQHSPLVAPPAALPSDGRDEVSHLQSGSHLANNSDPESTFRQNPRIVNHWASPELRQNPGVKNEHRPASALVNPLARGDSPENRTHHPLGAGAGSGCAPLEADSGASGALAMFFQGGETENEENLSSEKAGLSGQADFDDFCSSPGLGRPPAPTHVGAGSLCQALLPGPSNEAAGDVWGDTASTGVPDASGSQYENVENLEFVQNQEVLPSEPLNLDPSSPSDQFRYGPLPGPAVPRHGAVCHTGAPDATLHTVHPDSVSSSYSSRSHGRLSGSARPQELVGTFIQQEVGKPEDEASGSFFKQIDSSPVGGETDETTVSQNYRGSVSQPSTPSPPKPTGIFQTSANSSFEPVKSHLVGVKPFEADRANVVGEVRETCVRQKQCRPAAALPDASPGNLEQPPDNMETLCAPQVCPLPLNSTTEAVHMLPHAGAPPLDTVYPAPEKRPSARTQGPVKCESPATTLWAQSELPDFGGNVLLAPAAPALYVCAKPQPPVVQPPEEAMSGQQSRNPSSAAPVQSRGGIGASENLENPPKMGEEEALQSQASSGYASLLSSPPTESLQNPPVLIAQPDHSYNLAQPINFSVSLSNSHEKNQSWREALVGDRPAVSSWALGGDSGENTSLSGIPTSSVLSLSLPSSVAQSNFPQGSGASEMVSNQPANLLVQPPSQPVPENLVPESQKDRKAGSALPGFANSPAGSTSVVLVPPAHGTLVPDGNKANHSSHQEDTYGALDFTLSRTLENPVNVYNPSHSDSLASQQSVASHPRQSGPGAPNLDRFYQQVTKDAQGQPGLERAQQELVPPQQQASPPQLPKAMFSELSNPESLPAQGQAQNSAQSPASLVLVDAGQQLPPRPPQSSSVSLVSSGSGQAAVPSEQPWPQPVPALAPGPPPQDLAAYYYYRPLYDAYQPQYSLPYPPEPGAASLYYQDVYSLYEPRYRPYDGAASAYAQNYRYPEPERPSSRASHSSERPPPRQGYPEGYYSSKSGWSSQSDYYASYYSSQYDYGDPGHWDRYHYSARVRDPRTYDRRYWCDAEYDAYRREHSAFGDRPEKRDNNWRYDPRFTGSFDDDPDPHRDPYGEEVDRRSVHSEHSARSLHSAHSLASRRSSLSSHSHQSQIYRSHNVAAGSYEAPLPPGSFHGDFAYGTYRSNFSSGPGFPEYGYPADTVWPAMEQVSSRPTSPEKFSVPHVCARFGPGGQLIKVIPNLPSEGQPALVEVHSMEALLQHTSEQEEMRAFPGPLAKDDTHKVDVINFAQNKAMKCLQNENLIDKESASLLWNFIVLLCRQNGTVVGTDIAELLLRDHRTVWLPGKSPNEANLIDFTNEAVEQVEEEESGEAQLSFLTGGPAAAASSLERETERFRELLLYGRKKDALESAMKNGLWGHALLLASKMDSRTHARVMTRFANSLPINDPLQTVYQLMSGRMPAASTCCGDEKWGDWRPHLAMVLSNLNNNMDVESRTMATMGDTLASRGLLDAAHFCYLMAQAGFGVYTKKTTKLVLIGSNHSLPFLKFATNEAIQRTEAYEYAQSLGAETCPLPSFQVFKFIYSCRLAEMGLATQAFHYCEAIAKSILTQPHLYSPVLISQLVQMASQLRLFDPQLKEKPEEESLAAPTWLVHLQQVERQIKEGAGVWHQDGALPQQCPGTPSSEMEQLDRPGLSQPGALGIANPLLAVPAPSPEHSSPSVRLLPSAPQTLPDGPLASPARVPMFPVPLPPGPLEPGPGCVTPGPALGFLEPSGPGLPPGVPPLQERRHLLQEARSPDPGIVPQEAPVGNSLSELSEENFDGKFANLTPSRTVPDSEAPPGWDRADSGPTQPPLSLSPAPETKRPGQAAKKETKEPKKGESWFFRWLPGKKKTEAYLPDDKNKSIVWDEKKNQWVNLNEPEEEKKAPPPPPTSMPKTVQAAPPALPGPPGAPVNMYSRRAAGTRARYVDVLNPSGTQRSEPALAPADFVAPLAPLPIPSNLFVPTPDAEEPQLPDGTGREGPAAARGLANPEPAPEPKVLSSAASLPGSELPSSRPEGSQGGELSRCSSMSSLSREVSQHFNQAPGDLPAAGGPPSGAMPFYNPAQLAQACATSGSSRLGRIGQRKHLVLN

[5] = target: T-complex protein 1 subunit epsilon (Homo sapiens) (UniProt P48643); assay: Binding affinity to CCT5 in human NCI-H358 cells at 1 uM by mass spectrometry based pull down assay; format: cell-based
Sequence of T-complex protein 1 subunit epsilon (Homo sapiens) (P48643 whole entry, one chain of several): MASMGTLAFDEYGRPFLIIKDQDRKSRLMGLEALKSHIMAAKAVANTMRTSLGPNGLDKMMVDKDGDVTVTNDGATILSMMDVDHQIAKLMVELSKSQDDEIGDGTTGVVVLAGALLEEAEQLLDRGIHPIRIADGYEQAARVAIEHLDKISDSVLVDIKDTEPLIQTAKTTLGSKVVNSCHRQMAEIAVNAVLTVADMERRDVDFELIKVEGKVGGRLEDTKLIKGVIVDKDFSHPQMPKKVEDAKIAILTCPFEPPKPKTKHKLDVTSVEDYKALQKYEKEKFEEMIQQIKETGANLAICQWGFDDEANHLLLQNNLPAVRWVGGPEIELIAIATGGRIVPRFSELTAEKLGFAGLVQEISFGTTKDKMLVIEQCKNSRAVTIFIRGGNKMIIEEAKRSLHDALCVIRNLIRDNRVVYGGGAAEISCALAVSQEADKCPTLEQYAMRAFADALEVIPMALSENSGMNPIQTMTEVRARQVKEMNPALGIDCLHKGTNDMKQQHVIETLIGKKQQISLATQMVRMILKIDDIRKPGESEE

[6] = target: Cancer-related nucleoside-triphosphatase (Homo sapiens) (UniProt Q9BSD7); assay: Binding affinity to NTPCR in human NCI-H358 cells at 1 uM by mass spectrometry based pull down assay; format: cell-based
Sequence of Cancer-related nucleoside-triphosphatase (Homo sapiens) (Q9BSD7 whole entry): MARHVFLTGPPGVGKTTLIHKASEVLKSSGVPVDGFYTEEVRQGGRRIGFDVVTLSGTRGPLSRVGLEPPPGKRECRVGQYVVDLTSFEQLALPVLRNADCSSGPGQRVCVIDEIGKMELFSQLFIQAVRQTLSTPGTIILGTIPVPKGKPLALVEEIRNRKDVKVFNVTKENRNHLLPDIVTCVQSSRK

[7] = target: Protein arginine N-methyltransferase 5 (Homo sapiens) (UniProt O14744); assay: Binding affinity to PRMT5 in human NCI-H23 cells at 1 uM by mass spectrometry based pull down assay; format: cell-based
[8] = target: Very-long-chain 3-oxoacyl-CoA reductase (Homo sapiens) (UniProt Q53GQ0); assay: Binding affinity to HSD17B12 in human NCI-H358 cells at 1 uM by mass spectrometry based pull down assay; format: cell-based
[9] = target: Spermidine synthase (Homo sapiens) (UniProt P19623); assay: Binding affinity to SRM in human NCI-H23 cells at 1 uM by mass spectrometry based pull down assay; format: cell-based
Sequence of Spermidine synthase (Homo sapiens) (P19623 whole entry): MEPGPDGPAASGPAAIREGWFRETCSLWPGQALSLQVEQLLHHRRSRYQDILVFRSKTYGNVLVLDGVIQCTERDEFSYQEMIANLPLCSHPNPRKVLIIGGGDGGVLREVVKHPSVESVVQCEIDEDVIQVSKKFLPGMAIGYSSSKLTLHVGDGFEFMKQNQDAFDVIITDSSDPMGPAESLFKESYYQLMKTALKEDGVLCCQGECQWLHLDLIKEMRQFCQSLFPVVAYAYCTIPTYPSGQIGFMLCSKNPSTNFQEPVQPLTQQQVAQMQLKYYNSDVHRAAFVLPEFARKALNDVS

[10] = target: Proteasome activator complex subunit 2 (Homo sapiens) (UniProt Q9UL46); assay: Binding affinity to PSME2 in human NCI-H358 cells at 1 uM by mass spectrometry based pull down assay; format: cell-based
[11] = target: Glyoxalase domain-containing protein 4 (Homo sapiens) (UniProt Q9HC38); assay: Binding affinity to GLOD4 in human NCI-H23 cells at 1 uM by mass spectrometry based pull down assay; format: cell-based
[12] = target: Inosine-5'-monophosphate dehydrogenase 2 (Homo sapiens) (UniProt P12268); assay: Binding affinity to IMPDH2 in human NCI-H23 cells at 1 uM by mass spectrometry based pull down assay; format: cell-based
[13] = target: Signal recognition particle receptor subunit beta (Homo sapiens) (UniProt Q9Y5M8); assay: Binding affinity to SRPRB in human NCI-H358 cells at 1 uM by mass spectrometry based pull down assay; format: cell-based
[14] = target: Proteasome adapter and scaffold protein ECM29 (Homo sapiens) (UniProt Q5VYK3); assay: Binding affinity to KIAA0368 in human NCI-H358 cells at 1 uM by mass spectrometry based pull down assay; format: cell-based
[15] = target: Glutathione S-transferase P (Homo sapiens) (UniProt P09211); assay: Binding affinity to GSTP1 in human NCI-H23 cells at 1 uM by mass spectrometry based pull down assay; format: cell-based
Sequence of Glutathione S-transferase P (Homo sapiens) (P09211 2-210 limits assumed): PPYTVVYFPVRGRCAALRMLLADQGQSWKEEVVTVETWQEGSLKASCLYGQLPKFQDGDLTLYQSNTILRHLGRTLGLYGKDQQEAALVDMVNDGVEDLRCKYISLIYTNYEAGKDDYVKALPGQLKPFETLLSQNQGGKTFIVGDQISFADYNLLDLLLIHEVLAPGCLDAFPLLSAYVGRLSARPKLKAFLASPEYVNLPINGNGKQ

[16] = target: T1, Dual specificity mitogen-activated protein kinase kinase 4 (Homo sapiens) (UniProt P45985); assay: Inhibition of human MEK4 (84 to 399 residues) expressed in mammalian expression system assessed as enzyme activity at 10 uM by KINOMEScan assay relative to control; design: scale not given: the % may be the effect or the level left
T1 sequence (whole entry): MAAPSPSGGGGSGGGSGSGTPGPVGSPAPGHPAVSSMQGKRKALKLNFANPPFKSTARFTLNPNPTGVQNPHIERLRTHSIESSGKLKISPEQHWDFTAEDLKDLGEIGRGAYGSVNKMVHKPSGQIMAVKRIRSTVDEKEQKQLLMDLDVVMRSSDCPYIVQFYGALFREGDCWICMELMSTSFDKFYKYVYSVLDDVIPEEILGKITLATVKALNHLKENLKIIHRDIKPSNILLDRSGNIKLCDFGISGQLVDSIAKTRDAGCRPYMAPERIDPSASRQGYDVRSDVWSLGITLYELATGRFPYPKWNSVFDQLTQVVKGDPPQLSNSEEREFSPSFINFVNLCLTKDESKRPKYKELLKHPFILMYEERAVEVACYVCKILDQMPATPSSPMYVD
How it was run: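 In vitro ATP-site competition binding assay across a panel of 456 kinases, with compound tested at 1 and 10 μM.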

[17] = target: Activin receptor type-1 (Homo sapiens) (UniProt Q04771); assay: Inhibition of human ACVR1 (188 to 509 residues) expressed in bacterial expression system assessed as enzyme activity at 10 uM by KINOMEScan assay relative to control; design: scale not given: the % may be the effect or the level left
How it was run: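 In vitro ATP-site competition binding assay (KinomeScan) across a panel of 456 kinases. Compound was tested at 1 and 10 μM. The read-out is the binding inhibition score relative to control.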

[18] = target: Mitogen-activated protein kinase 13 (Homo sapiens) (UniProt O15264); assay: Inhibition of p38d in human SKCO1 cells at 1 uM after 4 hrs using biotin labeled DLKPGNLAVNEDCELK probe by mass-spectrometric analysis relative to control; format: cell-based
[19] = target: T2, Mitogen-activated protein kinase kinase kinase 7 (Homo sapiens) (UniProt O43318); assay: Inhibition of TAK1 in RA patient-derived synovial fibroblasts assessed as inhibition of poly(I:C)-induced cytokine secretion at 3 uM preincubated for 3 hrs followed by poly(I:C) stimulation measured after 18 hrs by sandwich immunoassay
T2 sequence (whole entry): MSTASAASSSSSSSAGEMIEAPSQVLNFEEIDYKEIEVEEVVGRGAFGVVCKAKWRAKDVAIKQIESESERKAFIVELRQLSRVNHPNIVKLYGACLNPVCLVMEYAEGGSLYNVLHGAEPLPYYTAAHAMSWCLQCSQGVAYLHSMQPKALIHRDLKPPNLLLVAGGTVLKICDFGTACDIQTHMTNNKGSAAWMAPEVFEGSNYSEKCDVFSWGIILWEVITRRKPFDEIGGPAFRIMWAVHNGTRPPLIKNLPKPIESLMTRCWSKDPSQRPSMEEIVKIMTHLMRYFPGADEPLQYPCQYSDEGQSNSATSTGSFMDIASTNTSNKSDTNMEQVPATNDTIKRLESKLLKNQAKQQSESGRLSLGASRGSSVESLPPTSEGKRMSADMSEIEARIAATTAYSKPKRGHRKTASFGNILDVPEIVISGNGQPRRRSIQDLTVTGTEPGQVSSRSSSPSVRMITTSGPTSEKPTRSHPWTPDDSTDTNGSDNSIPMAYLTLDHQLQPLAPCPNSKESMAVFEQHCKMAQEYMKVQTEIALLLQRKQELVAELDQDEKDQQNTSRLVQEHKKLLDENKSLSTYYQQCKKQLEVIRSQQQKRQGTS
How it was run: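 Primary RA synovial fibroblasts (donor RA2159) seeded 1000 cells/well and grown ~24 h at 37 °C, 5% CO2. Starved overnight in basal medium, then ~4 h in basal medium with 0.1% BSA. Two adjacent wells pooled per replicate, in biological duplicate. Supernatants diluted 1:3 and run on Luminex 27-plex/21-plex sandwich immunoassays for 48 analytes, with spiked-ligand and mock-supernatant background controls.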

C=CC(=O)Nc1ccccc1Nc1nc(Nc2ccc(N3CCN(CCOCCOCCOCCNC(=O)CCCC[C@@H]4SC[C@@H]5NC(=O)N[C@@H]54)CC3)cc2)ncc1Cl
Activity [1]: Active | Activity [2]: Active | Activity [3]: Active | Activity [4]: Active | Activity [5]: Active | Activity [6]: Active | Activity [7]: Active | Activity [8]: Active | Activity [9]: Active | Activity [10]: Active | Activity [11]: Active | Activity [12]: Active | Activity [13]: Active | Activity [14]: Active | Activity [15]: Active

COc1cc(O)c2c(c1)/C=C/C[C@H](O)[C@H](O)C(=O)/C=C\C[C@H](C)OC2=O
Activity [16]: 0.35% | Activity [17]: 1.9%

C=CC(=O)Nc1ccccc1Nc1nc(Nc2ccc(N3CCN(C)CC3)cc2)ncc1Cl
inhibition [18]: -8.5%

C=CC(=O)Nc1ccccc1Oc1nc(Nc2cnn(CCOC)c2)ncc1Cl
inhibition [19]: Active
